Test results published in ChEMBL document CHEMBL5214995, “Orally Bioavailable Quinoxaline Inhibitors of 15-Prostaglandin Dehydrogenase (15-PGDH) Promote Tissue Repair and Regeneration” (J Med Chem, 2022).
In brackets after ≈: the same amount, converted by molar mass. Each block holds one compound with its values, some of them ahead of it. Activity calls are given as the source filed them. No cut-off for these calls is given here.

Experiments:
[1] = Aqueous solubility of the compound under shaking condition by LC-MS/MS analysis; assay type: physicochemical; conditions: buffer
[2] = AUC in CD-1 mouse at 10 mg/kg,ip measured upto 1440 mins by LC-MS/MS analysis; assay type: ADME, organism-based; design: time < 1440 min, dose 10 mg/kg, route ip; conditions: in vivo; for AUC: mouse, 24 h
In short: (§1)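 Female CD1 mice were given a single 10 mg/kg IP dose. […] Plasma was extracted with methanol/0.15% formic acid containing N-benzylbenzamide internal standard and analysed by LC-MS/MS against spiked blank-plasma standards. Cmax and AUC were derived by noncompartmental analysis.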

[3] = Cmax in CD-1 mouse at 10 mg/kg,ip measured upto 1440 mins by LC-MS/MS analysis; assay type: ADME, organism-based; design: time < 1440 min, dose 10 mg/kg, route ip; conditions: in vivo; in short: as §1
[4] = Apparent permeability of the compound from apical to basolateral side in human Caco-2 cells measured upto 120 mins by LC-MS/MS analysis; assay type: ADME, cell-based; conditions: caco-2, 2 h
In short: (§2)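 Caco-2 cells were grown three weeks on 12-well Transwells in DMEM with 20% FBS and supplements, then washed in HBSS with Ca/Mg and 0.5% FBS. Monolayers were used only if TEER exceeded 800 Ωcm², and TEER was rechecked after the assay.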

Mus musculus [5] = experiment: Protection against DSS-induced acute ulcerative colitis in […] mouse assessed as increase in colon length at 40 mg/kg,po measured after 12 days of administration; assay type: functional, organism-based; conditions: time 12.0 day
Mus musculus [6] = experiment: […] activity against bone marrow transplanted mouse model assessed as increase in RBC repopulation at 10 mg/kg,ip bid measured by flow cytometry after 15 days post-transplant recovery period; assay type: functional, organism-based; conditions: Erythrocyte, time 15.0 day
Mus musculus [7] = experiment: […] activity against bone marrow transplanted mouse model assessed as increase in total WBC repopulation at 10 mg/kg,ip bid measured by flow cytometry after 15 days post-transplant recovery period; assay type: functional, organism-based; conditions: time 15.0 day
Mus musculus [8] = experiment: Protection against DSS-induced acute ulcerative colitis in […] mouse assessed as increase in colon length at 10 mg/kg,ip measured from 8 to 12 days of administration; assay type: functional, organism-based; conditions: time 8-12 day
Colon [9] = experiment: In vivo activation of PGE2 in C57BL/6J mouse colon tissue assessed as increase in PGE2 level at 5 mg/kg,ip measured after 3 hrs by ELISA; assay type: functional, organism-based
In short: (§3)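 Female C57bl/6J mice aged 8-9 weeks were dosed IP and euthanised 3 h later. Colon and lung were rinsed in ice-cold PBS with indomethacin (5.6 µg/ml), snap-frozen, pulverised, homogenised in cold PBS/indomethacin, sonicated on ice and centrifuged. PGE2 in the supernatant was measured by ELISA in triplicate and normalised to BCA protein as ng PGE2/mg protein.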

[10] = Cmax in CD-1 mouse at 5 mg/kg,iv measured upto 1440 mins by LC-MS/MS analysis; assay type: ADME, organism-based; design: dose 5 mg/kg, time < 1440 min, route iv; conditions: in vivo, 24 h
In short: (§4)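 Female CD1 mice received a single 10 mg/kg PO or 5 mg/kg IV dose in 10% DMSO, 25% PEG400, 1% Tween-80 and 64% D5W (pH 7.4). Groups of three were killed at 0–1440 min, with blood taken by cardiac puncture into ACD. Plasma was extracted into methanol with formic acid and internal standard, and drug was quantified by LC-MS/MS against spiked blank-plasma standards. Cmax and AUC came from noncompartmental analysis.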

Colon [11] = experiment: animal or person; conditions: Mus musculus, C57BL/6J, po, 0.5 h, read-out: INH
Mus musculus [12] = experiment: Protection against DSS-induced acute ulcerative colitis in […] mouse assessed as decrease in cryptitis score at 10 mg/kg,ip measured after 12 days of administration; assay type: functional, organism-based; conditions: time 12.0 day
Lung [13] = experiment: In vivo activation of PGE2 in C57BL/6J mouse lung tissue assessed as increase in PGE2 level at 5 mg/kg,ip measured after 3 hrs by ELISA; assay type: functional, organism-based; in short: as §3
Lung [14] = experiment: In vivo activation of PGE2 in C57BL/6J mouse lung tissue assessed as increase in PGE2 level at 2.5 mg/kg,ip measured after 3 hrs by ELISA; assay type: functional, organism-based; in short: as §3
Mus musculus [15] = experiment: Protection against DSS-induced acute ulcerative colitis in […] mouse assessed as increase in body weight at 10 mg/kg,ip measured from 7 to 12 days of administration; assay type: functional, organism-based; conditions: time 7-12 day
Colon [16] = experiment: animal or person; conditions: Mus musculus, C57BL/6J, po, 1.5 h, read-out: INH
Mus musculus [17] = experiment: Protection against DSS-induced acute ulcerative colitis in […] mouse assessed as decrease in cryptitis score at 40 mg/kg,po measured after 12 days of administration; assay type: functional, organism-based; conditions: time 12.0 day
[18] = Cmax in CD-1 mouse at 10 mg/kg,po measured upto 1440 mins by LC-MS/MS analysis; assay type: ADME, organism-based; design: dose 10 mg/kg, time < 1440 min, route po; conditions: in vivo, 24 h; in short: as §4
Colon [19] = experiment: In vivo activation of PGE2 in C57BL/6J mouse colon tissue assessed as increase in PGE2 level at 2.5 mg/kg,ip measured after 3 hrs by ELISA; assay type: functional, organism-based; in short: as §3
[20] = AUC in CD-1 mouse at 5 mg/kg,iv measured upto 1440 mins by LC-MS/MS analysis; assay type: ADME, organism-based; design: dose 5 mg/kg, time < 1440 min, route iv; conditions: in vivo, 24 h; in short: as §4
[21] = AUC in CD-1 mouse at 10 mg/kg,po measured upto 1440 mins by LC-MS/MS analysis; assay type: ADME, organism-based; design: time < 1440 min, dose 10 mg/kg, route po; conditions: in vivo, 24 h; in short: as §4
[22] = Oral bioavailability in CD-1 mouse at 10 mg/kg measured upto 1440 mins by LC-MS/MS analysis; assay type: ADME, organism-based; conditions: in vivo, 24 h; in short: as §4
[23] = Apparent permeability of the compound from basolateral to apical side in human Caco-2 cells measured upto 120 mins by LC-MS/MS analysis; assay type: ADME, cell-based; conditions: caco-2, 2 h; in short: as §2
Mus musculus [24] = experiment: Protection against DSS-induced acute ulcerative colitis in […] mouse assessed as increase in body weight at 40 mg/kg,po measured upto 12 days of administration; assay type: functional, organism-based; conditions: time <= 12.0 day

SMILES: O=C(c1ccc2ncc(-c3ccc4ncccc4c3)nc2c1)N1CCCCC1
solubility thermodynamic [1]: 55 µg/mL (≈ 149 µM)

SMILES: Cn1ccc2cc(-c3cnc4ccc(C(=O)N5CCCCC5)cc4n3)ccc2c1=O
Papp [4]: 45 10^-6 cm/s
Activity (Mus musculus [5]): Active
AUC [2]: 517 µg·min/mL
Activity (Mus musculus [6]): Active
Activity (Mus musculus [7]): Active
Activity (Mus musculus [8]): Active
Activity (Colon [9]): Active
Cmax ([3]; mouse, 24 h): 6400 ng/mL
Cmax [10]: 3000 ng/mL
inhibition in vivo at 20 mg/kg (Colon [11]): > 90%
Activity (Mus musculus [12]): Active
solubility thermodynamic [1]: 56 µg/mL (≈ 141 µM)
Activity (Lung [13]): Active
Activity (Lung [14]): Active
Activity (Mus musculus [15]): Active
inhibition in vivo at 20 mg/kg (Colon [16]): > 80%
Activity (Mus musculus [17]): Active
Cmax [18]: 950 ng/mL
Activity (Colon [19]): Active
AUC [20]: 205 µg·min/mL
AUC [21]: 256 µg·min/mL
F [22]: 63%
Papp [23]: 34 10^-6 cm/s
Activity (Mus musculus [24]): Active

SMILES: Cl.Nc1ncc(-c2cnc3ccc(C(=O)N4CCCCC4)cc3n2)cc1Cl
AUC at 24 h ([2]; CD-1, mouse): 2870 ng·h/mL
Activity (Colon [9]): Active
Cmax ([3]; CD-1, mouse, read-out: Cmax): 3000 ng/mL
Activity (Lung [13]): Active

Continued, values first:

AUC [2]: 270 µg·min/mL
Cmax ([3]; mouse, 24 h): 7400 ng/mL
solubility thermodynamic [1]: 4 µg/mL (≈ 10.4 µM)
SMILES: O=C(c1ccc2ncc(-c3ccc4c(=O)[nH]ccc4c3)nc2c1)N1CCCCC1

solubility thermodynamic [1]: 14 µg/mL (≈ 38 µM)
SMILES: O=C(c1ccc2ncc(-c3ccc4cnccc4c3)nc2c1)N1CCCCC1
